Compound activity (PubChem)
Only a sample is shown.
PGC1a acetyl up – raises PGC1a acetylation signal in U2OS cells. U2OS PGC1a acetylation AlphaScreen, overnight. activation, % at 15.6 µM. hit rate 0.21% among 350,000. AID 651723;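 active = every replicate reaching activation of at least 50%, whatever the mean replicate activation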;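 also: hits raise the AlphaScreen acetylation signal above neutral controls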
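Test system: U2OS cells expressing flag-PGC1a plus GCN5; Amount: 7000 U2OS cells per well; Compound: single test concentration per compound; Incubation: compound overnight at 37 °C, each detection step 1 h RT; Signal: AlphaScreen lysate read.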
Each line names hits and unclear results; the compound was inactive in the other large screens.

COc1ccc(NC(=O)C2(C)Cc3c(-c4cccc(NC(C)=O)c4)ccnc3O2)cn1 (stereo unspecified)	PGC1a acetyl up 58
O=[N+]([O-])c1ccc(/C=N/n2c(CO)nc3ccccc32)s1	PGC1a acetyl up 52.7
C[C@@H]1CN([C@H](C)CO)C(=O)CCCn2nncc2CO[C@@H]1CN(C)S(=O)(=O)c1cn(C)cn1	none
C[C@H]1CCCCO[C@H](CN(C)Cc2ccncc2)[C@@H](C)CN([C@@H](C)CO)C(=O)c2cc(NS(=O)(=O)c3ccccc3)ccc2O1	none
COC(C[C@H]1O[C@@H]1[C@H](O)[C@H](C)OCc1ccccc1)OC	none
COc1cccc(-n2c(Cc3cc(=O)[nH]c(=O)[nH]3)nnc2SCc2cccc(C(F)(F)F)c2)c1	none
Cc1cc(OCC(=O)NNC(=O)c2cnccn2)cc(C)c1Cl	none
CC1=C/C(=N\OS(=O)(=O)c2ccccc2)C(C)=CC1=O	none
Cc1cccc(-c2nsc(SCC(=O)N3CCCC3)n2)c1	none
O=C(NCc1cccnc1)/C(=C\c1ccc(-c2cccc(Cl)c2)o1)S(=O)(=O)c1ccccc1	PGC1a acetyl up 76
O=C(C[C@@H]1C[C@@H]2c3cc(NC(=O)Nc4ccccc4F)ccc3O[C@@H]2[C@H](CO)O1)NCc1ccc(Oc2ccccc2)cc1	none
COc1cc(Cn2c(N)c(C#N)c3nc4ccccc4nc32)cc(OC)c1	PGC1a acetyl up 52
O=C(CSc1nnc(-c2ccncc2)n1-c1ccc(Cl)cc1)NCc1cccs1	PGC1a acetyl up 81
O=C(Cc1ccc(-n2cccc2)cc1)NCc1cccs1	PGC1a acetyl up 58
OC[C@H]1[C@H](c2ccc(C#CC3CCCC3)cc2)[C@@H]2CN(CCC(F)(F)F)CCCCN12	PGC1a acetyl up 64.8
O=C(Nc1cccc(S(=O)(=O)N2CCCCC2)c1)c1ccc([N+](=O)[O-])o1	PGC1a acetyl up 226
Cc1nc(SCC(=O)OCc2ccccc2)c(C#N)c(-c2ccccc2)c1C(=O)Nc1ccccc1	PGC1a acetyl up 57
C=CCOc1ccccc1CNc1ccc2[nH]c(=O)[nH]c2c1	none
Cc1cccc(N2CCN(CC3CCCCC3)CC2)c1C	none
O=S(=O)(c1ccc(N2CCC(c3ccc(Cl)cc3)=N2)cc1)N(CCO)CCO	none
Cn1c(SC2=CS(=O)(=O)c3ccccc32)nc2ccccc21	PGC1a acetyl up 260
Cn1c(=O)c2cc(S(=O)(=O)NCCC(=O)NCc3ccccc3Cl)ccc2n(C)c1=O	none
COc1ccc2nc(NCc3cccnc3)sc2c1	none
COc1ccc(NC(=O)N[C@@H]2CC[C@H](CCn3cc(-c4ccccc4F)nn3)O[C@H]2CO)cc1	none
O=C(c1cc2ccccc2o1)N1CC=C(c2ccccc2)CC1	none
O=S(=O)(c1ccccc1)c1ncc(C(F)(F)F)cc1Cl	PGC1a acetyl up 55
Cc1nc([N+](=O)[O-])c(Br)n1Cc1ccc(Cl)c(Cl)c1	PGC1a acetyl up 90
CCc1cc(C=NC2CCCCC2)c(O)s1	PGC1a acetyl up 61
COc1cc(C(C)=O)ccc1OCC(O)CN1CCN(c2ccc(C)c(C)c2)CC1 (stereo unspecified)	none
CCCNC(=O)N(C)C[C@H]1Oc2cc(C#CCC(C)C)ccc2S(=O)(=O)N([C@@H](C)CO)C[C@H]1C	none
CC(C)NC(=O)N(C)C[C@H]1OCc2cnnn2CCCC(=O)N([C@@H](C)CO)C[C@H]1C	none
Cc1ccc(S(=O)(=O)N2CCN(C(=O)N3CCOCC3)CC2)cc1C	none
CC(C)NC(=O)Nc1ccc2c(c1)C(=O)N([C@@H](C)CO)C[C@@H](C)[C@H](CN(C)Cc1ccc(C(=O)O)cc1)OCCCC[C@H](C)O2	none
CC(C)(C)OC(=O)NCCc1nnc(SCc2ccc(Cl)cc2)o1	none
CCOC(=O)c1[nH]c2ccc(OC)cc2c1NC(=O)c1ccc2c(c1)OCO2	PGC1a acetyl up 55.1
Cc1ccc(S(=O)(=O)N2CCN(C(=O)CSc3nc4ccccc4c(=O)[nH]3)CC2)c(C)c1	none
O=C(/C=C/c1ccccc1)CC(O)(c1ccccc1)C(F)(F)C(F)F (stereo unspecified)	none
Cc1ccc(S(=O)(=O)N[C@@H]2CC[C@@H](CCNC(=O)c3ccccc3F)O[C@H]2CO)cc1	none
O=C(Cc1ccccn1)N[C@@H]1CC[C@@H](CCn2cc(-c3ccccc3)nn2)O[C@H]1CO	PGC1a acetyl up 133
NCc1cccc(-n2cccn2)c1	none
CC(c1ccccc1)N1CCN(C(=O)CCl)CC1 (stereo unspecified)	none
Nc1cc2nsnc2cc1Br	none
O=C(O)c1cc(O)c2c(c1)C(=O)c1cccc(O)c1C2=O	none
O=C(O)c1ccc(N=Nc2c(O)[nH]c3ccccc23)cc1	none
O=C(c1cccc(N2C(=O)C3C4C=CC(C4)C3C2=O)c1)N1CCCc2ccccc21 (stereo unspecified)	none
CCOc1ccc(C(C)=O)cc1CSC(=N)N	none
Cc1ccc(CN(C(=O)Cn2nnc3ccccc32)C(C(=O)NCc2ccco2)c2cccs2)cc1 (stereo unspecified)	none
COc1ccc(NC(=O)/C(Cl)=C(/Cl)S(=O)(=O)Cc2ccccc2)cn1	none
Cc1cccc(-n2c(CNC(=O)c3cccc([N+](=O)[O-])c3C)n[nH]c2=S)c1	none
CC(C)C#Cc1cnc2c(c1)C(=O)N([C@H](C)CO)C[C@H](C)[C@H](CN(C)C(=O)c1ccccn1)O2	none
O=C(O)COc1ccc(/C=C2/SC(=S)N(Cc3ccccc3)C2=O)cc1	none
COCC(=O)OCC(=O)Nc1cc(C(C)(C)C)nn1-c1ccccc1	none
CC(c1ccccc1)C1CC(=O)N(c2ccc([N+](=O)[O-])cc2)C1=O (stereo unspecified)	none
O=C1c2ccsc2SCCN1Cc1cccc(Cl)c1	PGC1a acetyl up 50.3
O=C1C=CCCN1S(=O)(=O)/C=C/c1ccccc1	none
COC(=O)c1cc(CN2C(=O)c3ccccc3C2=O)c(O)c([N+](=O)[O-])c1	none
COc1cccc(C(=O)c2c[nH]c(C(=O)NCc3cccnc3)c2)c1	PGC1a acetyl up 85.5
COC(=O)c1ccc(CSc2nc3c(cnn3-c3ccc(Cl)cc3)c(=O)[nH]2)o1	none
OC(COc1ccc(CNCCc2ccc(C(F)(F)F)cc2)cc1)CN1CCCCC1 (stereo unspecified)	PGC1a acetyl up 54
COc1ccc(Cn2nnnc2C(C(C)C)N(Cc2ccco2)Cc2cccs2)cc1 (stereo unspecified)	PGC1a acetyl up 56.4
CCCN(CCC)CCNC(=O)c1cc2c(=O)n(CC)c3ccccc3c2s1	none
C[C@@H](C(=O)Nc1nc2ccc(F)cc2s1)N1C(=O)C2CC=CCC2C1=O (stereo partly specified)	none
COc1ccc(N2C(=O)CC2(/C=C/c2ccccc2OC)C(=O)NC2CCCC2)cc1 (stereo unspecified)	none
CC1C(=O)C(C)(C)C(=O)OC1c1ccccc1 (stereo unspecified)	none
CCc1ccc(N/C(SCc2ccccc2C)=C(/C#N)C(=O)NCc2ccco2)cc1	PGC1a acetyl up 84
CCN=C(N/N=C/c1ccc([N+](=O)[O-])cc1)SC	PGC1a acetyl up 59
COc1ccc(/C=N/NC(=O)Cn2cnc3ccccc3c2=O)cc1OC	none
CCCCCC(=O)N1C[C@H](n2cc(-c3ccc(F)cc3)nn2)[C@@H](O)C[C@@H]1c1ccc(C)cc1	none
Cc1ccc(S(=O)(=O)C(NC(=O)c2ccccc2)=C(Cl)Cl)cc1	PGC1a acetyl up 60
